From ChEMBL document CHEMBL3407369, “Exploration of cyanine compounds as selective inhibitors of protein arginine methyltransferases: synthesis and biological evaluation” (J Med Chem, 2015)
The source made the active and inactive calls. The calls are words filed in the database; no cut-off is given here.

biological target: T1, Protein arginine N-methyltransferase 1 (Homo sapiens, UniProt Q99873); experiment: Displacement of [3H]-SAM from recombinant His6-tagged PRMT1 (unknown origin) expressed in Escherichia coli BL21(DE3) at 10 uM incubated for 5 mins prior to H4(1 to 20)-BTN peptide addition measured after 8 mins by scintillation proximity assay
Method in brief: (§1)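 His6-PRMT1 (0.02 µM) was purified from E. coli BL21(DE3) on Ni-NTA. It was preincubated 5 min with compound (10, 30 or 90 µM) and [3H]SAM (0.5 µM) in 50 mM HEPES pH 8.0, 1 mM EDTA, 50 mM NaCl, 0.5 mM DTT at ~25 °C. Biotinylated H4(1–20) peptide (1 µM) was added and the reaction run 8 min. It was quenched with isopropanol and read with streptavidin SPA beads. % inhibition was taken against water (full activity) and no-peptide blanks.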
Target sequence in this assay (Q99873 whole entry, looked up): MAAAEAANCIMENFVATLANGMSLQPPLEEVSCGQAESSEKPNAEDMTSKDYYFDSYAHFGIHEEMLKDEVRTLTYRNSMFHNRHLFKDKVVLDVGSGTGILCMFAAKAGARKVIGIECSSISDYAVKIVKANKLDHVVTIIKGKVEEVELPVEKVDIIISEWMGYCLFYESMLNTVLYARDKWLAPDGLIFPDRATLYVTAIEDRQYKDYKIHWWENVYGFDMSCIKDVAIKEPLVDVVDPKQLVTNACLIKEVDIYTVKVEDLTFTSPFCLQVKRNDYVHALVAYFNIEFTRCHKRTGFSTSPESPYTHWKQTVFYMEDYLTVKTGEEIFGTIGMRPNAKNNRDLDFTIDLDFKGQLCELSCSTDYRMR

Q: For `CCCCN1/C(=C/C=C/C2=[N+](CCCC)c3ccccc3C2(C)C)C(C)(C)c2ccccc21`, which inhibition is on record?
A: Its inhibition is “inactive”.

Q: Which inhibition does the source give for `CN1/C(=C/C=C/C2=[N+](CCC[N+](C)(C)C)c3ccccc3C2(C)C)C(C)(C)c2ccccc21` here?
A: The inhibition was 2%.

Q: For `CN1/C(=C/C=C/C2=[N+](CCCS(=O)(=O)[O-])c3ccccc3C2(C)C)C(C)(C)c2ccccc21`, which inhibition is on record?
A: The inhibition was “inactive”.

Q: With `CCN1/C(=C/C=C/C2=[N+](CC)c3ccc(Br)cc3C2(C)C)C(C)(C)c2cc(Br)ccc21` as the compound, how does the inhibition read?
A: The inhibition was 11%.

Q: With `CCN1/C(=C/C=C/c2sc3cc(Br)ccc3[n+]2CC)Sc2cc(Br)ccc21` as the compound, how does the inhibition read?
A: The inhibition was 88%.

Q: For `C(/C=C/c1sc2c3ccccc3ccc2[n+]1CCCc1ccccc1)=C1/Sc2c(ccc3ccccc23)N1CCCc1ccccc1`, which inhibition is on record?
A: Its inhibition is 100%.

Q: Which inhibition does the source give for `CCCCN1/C(=C/C=C/C2=[N+](CCCC)c3ccc(Cl)cc3C2(C)C)C(C)(C)c2cc(Cl)ccc21` here?
A: Its inhibition is 34%.

Q: `CCN1/C(=C/C=C/c2sc3ccccc3[n+]2CC)Sc2ccccc21` was tested. Which inhibition did it give?
A: Its inhibition is 46%.

Q: Which inhibition does the source give for `CC1=[N+](CCCc2ccccc2)c2ccccc2C1(C)C` here?
A: The inhibition was “inactive”.

Q: For `CC1(C)C(/C=C/C=C2/N(CCCc3ccccc3)c3ccccc3C2(C)C)=[N+](CCCc2ccccc2)c2ccccc21`, which inhibition is on record?
A: The inhibition was 41%.

Q: With `CCCCN1/C(=C/C(C)=C/c2sc3ccccc3[n+]2CCCC)Sc2ccccc21` as the compound, how does the inhibition read?
A: The inhibition was 77%.

Q: Which inhibition does the source give for `CCN1/C(=C/C=C/C2=[N+](CC)c3ccc4ccccc4c3C2(C)C)C(C)(C)c2c1ccc1ccccc21` here?
A: The inhibition was 27%.

Q: For `CC[N+]1=C(C)C(C)(C)c2ccccc21`, which inhibition is on record?
A: Its inhibition is “inactive”.

Q: How did the inhibition turn out when `CCCCN1/C(=C/C=C(Br)/C=C/C2=[N+](CCCC)c3ccc(Br)cc3C2(C)C)C(C)(C)c2cc(Br)ccc21` was run?
A: Its inhibition is 96%.

Q: How did the inhibition turn out when `CCN1/C(=C/C=C/C2=[N+](CC)c3ccc(Cl)cc3C2(C)C)C(C)(C)c2cc(Cl)ccc21` was run?
A: The inhibition was 7%.

Q: How did the inhibition turn out when `CC1(C)C(/C=C/C=C2/N(CCCc3ccccc3)c3ccc4ccccc4c3C2(C)C)=[N+](CCCc2ccccc2)c2ccc3ccccc3c21` was run?
A: The inhibition was 100%.

Q: `CCCCN1/C(=C/C=C/c2sc3c4ccccc4ccc3[n+]2CCCC)Sc2c1ccc1ccccc21` was tested. Which inhibition did it give?
A: Its inhibition is 99%.

Q: With `CCN1/C(=C/C=C(Cl)/C=C/C2=[N+](CC)c3ccc4ccccc4c3C2(C)C)C(C)(C)c2c1ccc1ccccc21` as the compound, how does the inhibition read?
A: The inhibition was 69%.

Q: Which inhibition does the source give for `CCCCN1/C(=C/C=C/C2=[N+](CCCC)c3ccc4ccccc4c3C2(C)C)C(C)(C)c2c1ccc1ccccc21` here?
A: Its inhibition is 91%.

Q: Which inhibition does the source give for `CN1/C(=C/C=C/C2=[N+](CCCc3ccccc3)c3ccccc3C2(C)C)C(C)(C)c2ccccc21` here?
A: Its inhibition is 35%.

biological target: T1, Protein arginine N-methyltransferase 1; experiment: Displacement of [3H]-SAM from recombinant His6-tagged PRMT1 (unknown origin) expressed in Escherichia coli BL21(DE3) at 30 uM incubated for 5 mins prior to H4(1 to 20)-BTN peptide addition measured after 8 mins by scintillation proximity assay; method in brief: as §1
Target sequence in this assay (Q99873 whole entry, looked up): as above

Q: How did the inhibition turn out when `CCCCN1/C(=C/C=C/C2=[N+](CCCC)c3ccccc3C2(C)C)C(C)(C)c2ccccc21` was run?
A: The inhibition was 48%.

Q: How did the inhibition turn out when `CC1=[N+](CCCc2ccccc2)c2ccccc2C1(C)C` was run?
A: The inhibition was “inactive”.

Q: How did the inhibition turn out when `CC1(C)C(/C=C/C=C2/N(CCCc3ccccc3)c3ccccc3C2(C)C)=[N+](CCCc2ccccc2)c2ccccc21` was run?
A: The inhibition was 101%.

Q: How did the inhibition turn out when `CC[N+]1=C(C)C(C)(C)c2ccccc21` was run?
A: The inhibition was “inactive”.

Q: Which inhibition does the source give for `CN1/C(=C/C=C/C2=[N+](CCCc3ccccc3)c3ccccc3C2(C)C)C(C)(C)c2ccccc21` here?
A: The inhibition was 96%.

biological target: T1, Protein arginine N-methyltransferase 1; experiment: Displacement of [3H]-SAM from recombinant His6-tagged PRMT1 (unknown origin) expressed in Escherichia coli BL21(DE3) at 90 uM incubated for 5 mins prior to H4(1 to 20)-BTN peptide addition measured after 8 mins by scintillation proximity assay; method in brief: as §1
Target sequence in this assay (Q99873 whole entry, looked up): as above

Q: How did the inhibition turn out when `CCCCN1/C(=C/C=C/C2=[N+](CCCC)c3ccccc3C2(C)C)C(C)(C)c2ccccc21` was run?
A: The inhibition was 91%.

Q: With `CC1=[N+](CCCc2ccccc2)c2ccccc2C1(C)C` as the compound, how does the inhibition read?
A: The inhibition was 80%.

Q: For `CC1(C)C(/C=C/C=C2/N(CCCc3ccccc3)c3ccccc3C2(C)C)=[N+](CCCc2ccccc2)c2ccccc21`, which inhibition is on record?
A: The inhibition was 100%.

Q: With `CC[N+]1=C(C)C(C)(C)c2ccccc21` as the compound, how does the inhibition read?
A: Its inhibition is “inactive”.

Q: How did the inhibition turn out when `CN1/C(=C/C=C/C2=[N+](CCCc3ccccc3)c3ccccc3C2(C)C)C(C)(C)c2ccccc21` was run?
A: The inhibition was 101%.

biological target: T1, Protein arginine N-methyltransferase 1; experiment: Displacement of [3H]-SAM from recombinant His6-tagged PRMT1 (unknown origin) expressed in Escherichia coli BL21(DE3) incubated for 5 mins prior to H4(1 to 20)-BTN peptide addition measured after 8 mins by scintillation proximity assay
Method in brief: (§2)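 Serial compound dilutions were tested in the same SPA format (His-tagged enzyme purified from E. coli BL21(DE3), 5 min preincubation, H4(1–20)-biotin substrate, 8 min reaction, ~25 °C, HEPES pH 8.0 buffer). [3H]SAM and peptide were set near their predetermined Km values for each enzyme. Remaining activity was fitted to a Hill-modified IC50 equation, giving IC50 and Hill coefficient.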
Target sequence in this assay (Q99873 whole entry): as the sequence (Q99873 whole entry, looked up) above

Q: How did the IC50 turn out when `CCN1/C(=C/C=C/c2sc3cc(Br)ccc3[n+]2CC)Sc2cc(Br)ccc21` was run?
A: Its IC50 is 6.43 µM.

Q: For `C(/C=C/c1sc2c3ccccc3ccc2[n+]1CCCc1ccccc1)=C1/Sc2c(ccc3ccccc23)N1CCCc1ccccc1`, which IC50 is on record?
A: The IC50 was 3.05 µM.

Q: With `CCCCN1/C(=C/C=C(Br)/C=C/C2=[N+](CCCC)c3ccc(Br)cc3C2(C)C)C(C)(C)c2cc(Br)ccc21` as the compound, how does the IC50 read?
A: The IC50 was 3.38 µM.

Q: Which IC50 does the source give for `CC1(C)C(/C=C/C=C2/N(CCCc3ccccc3)c3ccc4ccccc4c3C2(C)C)=[N+](CCCc2ccccc2)c2ccc3ccccc3c21` here?
A: Its IC50 is 0.61 µM.

Q: With `CCCCN1/C(=C/C=C/c2sc3c4ccccc4ccc3[n+]2CCCC)Sc2c1ccc1ccccc21` as the compound, how does the IC50 read?
A: The IC50 was 4 µM.

biological target: Protein arginine N-methyltransferase 5 (Homo sapiens, UniProt O14744); experiment: Displacement of [3H]-SAM from recombinant His6-tagged PRMT5 (unknown origin) expressed in Escherichia coli BL21(DE3) incubated for 5 mins prior to H4(1 to 20)-BTN peptide addition measured after 8 mins by scintillation proximity assay
Method in brief: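 Recombinant His6-PRMT5 was purified on Ni-NTA after IPTG induction in E. coli BL21(DE3). [3H]SAM and H4(1–20)BTN were set near their predetermined Km. Serially diluted compound was preincubated 5 min before peptide addition, reacted 8 min, isopropanol-quenched, and read with streptavidin SPA beads. IC50 and nH came from a Hill fit.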

Protein arginine N-methyltransferase 5, sequence (O14744 whole entry): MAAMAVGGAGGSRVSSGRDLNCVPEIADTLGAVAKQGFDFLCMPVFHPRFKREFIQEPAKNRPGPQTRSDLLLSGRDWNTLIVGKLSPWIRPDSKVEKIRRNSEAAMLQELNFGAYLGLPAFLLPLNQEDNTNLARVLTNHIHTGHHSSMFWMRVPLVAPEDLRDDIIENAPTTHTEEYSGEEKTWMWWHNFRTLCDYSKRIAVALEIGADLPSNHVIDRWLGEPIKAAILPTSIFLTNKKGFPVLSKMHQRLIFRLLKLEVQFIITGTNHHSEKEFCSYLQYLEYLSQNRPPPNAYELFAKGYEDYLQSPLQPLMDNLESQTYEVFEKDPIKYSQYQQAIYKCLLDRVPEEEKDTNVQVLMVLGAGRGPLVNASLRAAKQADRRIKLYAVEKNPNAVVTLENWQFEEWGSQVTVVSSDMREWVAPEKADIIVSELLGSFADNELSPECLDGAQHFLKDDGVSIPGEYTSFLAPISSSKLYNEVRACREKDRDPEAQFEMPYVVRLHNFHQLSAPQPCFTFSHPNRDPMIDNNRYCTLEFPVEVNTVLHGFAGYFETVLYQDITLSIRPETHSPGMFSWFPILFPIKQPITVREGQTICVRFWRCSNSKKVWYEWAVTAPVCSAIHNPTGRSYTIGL

Q: `C(/C=C/c1sc2c3ccccc3ccc2[n+]1CCCc1ccccc1)=C1/Sc2c(ccc3ccccc23)N1CCCc1ccccc1` was tested. Which IC50 did it give?
A: The IC50 was 7.04 µM.

Q: Which IC50 does the source give for `CCCCN1/C(=C/C=C(Br)/C=C/C2=[N+](CCCC)c3ccc(Br)cc3C2(C)C)C(C)(C)c2cc(Br)ccc21` here?
A: The IC50 was 35.4 µM.

Q: With `CC1(C)C(/C=C/C=C2/N(CCCc3ccccc3)c3ccc4ccccc4c3C2(C)C)=[N+](CCCc2ccccc2)c2ccc3ccccc3c21` as the compound, how does the IC50 read?
A: Its IC50 is 1.4 µM.

biological target: Protein arginine N-methyltransferase 8 (Homo sapiens, UniProt Q9NR22); experiment: Displacement of [3H]-SAM from recombinant His6-tagged PRMT8 (unknown origin) expressed in Escherichia coli BL21(DE3) incubated for 5 mins prior to H4(1 to 20)-BTN peptide addition measured after 8 mins by scintillation proximity assay; method in brief: as §2
Sequence (Q9NR22 whole entry): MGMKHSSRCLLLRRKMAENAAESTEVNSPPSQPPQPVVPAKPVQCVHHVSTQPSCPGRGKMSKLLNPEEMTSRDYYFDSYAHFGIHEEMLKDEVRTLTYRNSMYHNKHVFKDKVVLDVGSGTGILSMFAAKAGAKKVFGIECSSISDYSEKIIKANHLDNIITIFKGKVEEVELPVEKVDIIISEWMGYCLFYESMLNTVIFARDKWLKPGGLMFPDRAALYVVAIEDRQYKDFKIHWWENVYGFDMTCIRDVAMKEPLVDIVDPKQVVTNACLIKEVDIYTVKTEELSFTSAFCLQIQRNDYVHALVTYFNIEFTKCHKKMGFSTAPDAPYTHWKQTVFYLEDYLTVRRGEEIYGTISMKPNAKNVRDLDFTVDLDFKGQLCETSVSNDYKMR

Q: Which IC50 does the source give for `C(/C=C/c1sc2c3ccccc3ccc2[n+]1CCCc1ccccc1)=C1/Sc2c(ccc3ccccc23)N1CCCc1ccccc1` here?
A: The IC50 was 28.4 µM.

Q: With `CCCCN1/C(=C/C=C(Br)/C=C/C2=[N+](CCCC)c3ccc(Br)cc3C2(C)C)C(C)(C)c2cc(Br)ccc21` as the compound, how does the IC50 read?
A: The IC50 was 84.9 µM.

Q: For `CC1(C)C(/C=C/C=C2/N(CCCc3ccccc3)c3ccc4ccccc4c3C2(C)C)=[N+](CCCc2ccccc2)c2ccc3ccccc3c21`, which IC50 is on record?
A: Its IC50 is 1.74 µM.

organism: Homo sapiens; experiment: Selectivity ratio of IC50 for recombinant […] (unknown origin) to IC50 for recombinant His6-tagged PRMT1 (unknown origin)

Q: `C(/C=C/c1sc2c3ccccc3ccc2[n+]1CCCc1ccccc1)=C1/Sc2c(ccc3ccccc23)N1CCCc1ccccc1` was tested. Which Ratio IC50 did it give?
A: Its Ratio IC50 is 2.

organism: Homo sapiens; experiment: Selectivity ratio of IC50 for recombinant His6-tagged PRMT5 (unknown origin) to IC50 for recombinant His6-tagged PRMT1 (unknown origin)

Q: How did the Ratio IC50 turn out when `C(/C=C/c1sc2c3ccccc3ccc2[n+]1CCCc1ccccc1)=C1/Sc2c(ccc3ccccc23)N1CCCc1ccccc1` was run?
A: The Ratio IC50 was 2.

organism: Homo sapiens; experiment: Selectivity ratio of IC50 for recombinant His6-tagged PRMT8 (unknown origin) to IC50 for recombinant His6-tagged PRMT1 (unknown origin)

Q: For `C(/C=C/c1sc2c3ccccc3ccc2[n+]1CCCc1ccccc1)=C1/Sc2c(ccc3ccccc23)N1CCCc1ccccc1`, which Ratio IC50 is on record?
A: Its Ratio IC50 is over 9.

biological target: T2, Histone-arginine methyltransferase CARM1 (Homo sapiens, UniProt Q86X55); experiment: Displacement of [3H]-SAM from recombinant GST-tagged CARM1 (unknown origin) expressed in Escherichia coli BL21(DE3) incubated for 5 mins prior to H3.3 protein addition measured after 8 mins by P81 filter paper binding assay
T2 sequence (Q86X55 whole entry): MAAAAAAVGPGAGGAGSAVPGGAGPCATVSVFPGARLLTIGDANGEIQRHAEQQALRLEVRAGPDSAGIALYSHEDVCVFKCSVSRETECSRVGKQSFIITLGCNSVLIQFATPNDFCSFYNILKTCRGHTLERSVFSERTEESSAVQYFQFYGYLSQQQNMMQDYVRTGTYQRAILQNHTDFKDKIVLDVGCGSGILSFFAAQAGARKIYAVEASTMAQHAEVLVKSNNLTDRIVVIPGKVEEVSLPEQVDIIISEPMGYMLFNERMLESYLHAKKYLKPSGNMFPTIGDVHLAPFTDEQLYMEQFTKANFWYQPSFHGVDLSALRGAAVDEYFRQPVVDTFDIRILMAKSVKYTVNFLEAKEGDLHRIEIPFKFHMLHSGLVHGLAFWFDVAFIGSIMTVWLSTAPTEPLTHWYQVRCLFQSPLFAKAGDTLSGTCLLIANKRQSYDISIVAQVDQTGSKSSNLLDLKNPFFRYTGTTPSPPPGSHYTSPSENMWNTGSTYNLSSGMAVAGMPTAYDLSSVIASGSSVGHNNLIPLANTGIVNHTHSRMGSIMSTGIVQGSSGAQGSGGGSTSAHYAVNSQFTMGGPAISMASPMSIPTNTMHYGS

Q: For `C(/C=C/c1sc2c3ccccc3ccc2[n+]1CCCc1ccccc1)=C1/Sc2c(ccc3ccccc23)N1CCCc1ccccc1`, which IC50 is on record?
A: Its IC50 is 5.8 µM.

Q: Which IC50 does the source give for `CCCCN1/C(=C/C=C(Br)/C=C/C2=[N+](CCCC)c3ccc(Br)cc3C2(C)C)C(C)(C)c2cc(Br)ccc21` here?
A: Its IC50 is 21.5 µM.
